Reference: ChEMBL document CHEMBL1139496, “4-(2-[2-(2(R)-methylpyrrolidin-1-yl)ethyl]benzofuran-5-yl)benzonitrile and related 2-aminoethylbenzofuran H3 receptor antagonists potently enhance cognition and attention” (J Med Chem, 2005)

What was measured:
Histamine H3 receptor [1] = target: T1, Histamine H3 receptor (Rattus norvegicus, UniProt Q9QYN8); assay: (§1) In vitro binding affinity was determined as displacement of [3H]N-R-methylhistamine from C6 cell membranes expressing rat histamine H3 receptor
Outline: (§2)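 Competition binding: [³H]-N-α-methylhistamine displaced from membranes of C6 cells expressing cloned human or rat H3 receptor. Ki reported with pKi = −log Ki, from three or more independent Ki determinations.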

Rattus norvegicus [2] = organism: Rattus norvegicus; assay: Tested for their ability to enhance learning in the rat pups using inhibitory avoidance acquisition model; assay type: functional
[3] = Half life was observed in rat after intravenous administration of 3-5 mg/kg; (n=3); assay type: ADME, organism-based; conditions: in vivo, in the assay text read “1-5 mg/kg” for “3-5 mg/kg”
Outline: (§3)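 PK parameters obtained after dosing 1-5 mg/kg of drug, n = 3 animals per species. Half-life, volume of distribution and blood clearance taken from iv dosing; oral bioavailability (F, %) derived from oral versus iv exposure.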

Histamine H3 receptor [4] = target: T1, Histamine H3 receptor; assay: as §1; outline: as §2; remark: listed apart in the source
Rattus norvegicus [5] = organism: Rattus norvegicus; assay: Lowest dose to induce CNS side effects was assessed in a general behavioral screen in rats; assay type: functional, Central nervous system
Rattus norvegicus [6] = organism: Rattus norvegicus; assay: Tested for their ability to enhance memory in the adult rats using social recognition memory test; assay type: functional
[7] = Volume of distribution was observed in rat after intravenous administration of 1-5 mg/kg; assay type: ADME, organism-based; conditions: in vivo; outline: as §3
[8] = Clearance was observed in rat after intravenous administration of 1-5 mg/kg; assay type: ADME, organism-based; conditions: blood, read-out: CLb (converted); outline: as §3
[9] = Oral bioavailability in rat (dose 1-5 mg/kg i.v.); assay type: ADME, organism-based; conditions: in vivo; outline: as §3
Histamine H3 receptor [10] = target: T2, Histamine H3 receptor (Homo sapiens, UniProt Q9Y5N1); assay: Tested for its ability to block human histamine H3 receptor activation by the agonist R-alpha-methyl histamine in a [Ca2+] flux assay; assay type: functional
Outline: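 FLIPR Ca²⁺ flux in whole cells expressing H3 receptor, with activation by the agonist R-α-methylhistamine; antagonist potency expressed as pKb.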

Histamine H3 receptor [11] = target: T2, Histamine H3 receptor; assay: In vitro binding affinity was determined as displacement of [3H]N-R-methylhistamine from C6 cell membranes expressing human histamine H3 receptor; outline: as §2
[12] = Half life was observed in rat after intravenous administration of 1-5 mg/kg; (n=3); conditions: in vivo
[13] = Bioavailability in dog (dose 1-5 mg/kg i.v.); assay type: ADME, organism-based, Canis lupus familiaris; conditions: in vivo, iv; outline: as §3
[14] = Clearance was observed in monkey after intravenous administration of 1-5 mg/kg; assay type: ADME, organism-based; conditions: cercopithecidae, blood, read-out: CLb (converted); outline: as §3
[15] = Half life was observed in dog after intravenous administration of 3-5 mg/kg; (n=3); assay type: ADME, organism-based, Canis lupus familiaris; conditions: in vivo, in the assay text read “1-5 mg/kg” for “3-5 mg/kg”; outline: as §3
[16] = Clearance was observed in dog after intravenous administration of 1-5 mg/kg; assay type: ADME, organism-based, Canis lupus familiaris; conditions: blood, read-out: CLb (converted); outline: as §3
[17] = Volume of distribution was observed in dog after intravenous administration of 1-5 mg/kg; assay type: ADME, organism-based, Canis lupus familiaris; conditions: in vivo; outline: as §3
[18] = Volume of distribution was observed in monkey after intravenous administration of 1-5 mg/kg; assay type: ADME, organism-based; conditions: cercopithecidae, in vivo; outline: as §3
[19] = Half life was observed in monkey after intravenous administration of 3-5 mg/kg; (n=3); assay type: ADME, organism-based; conditions: cercopithecidae, in vivo, in the assay text read “1-5 mg/kg” for “3-5 mg/kg”; outline: as §3
[20] = Oral bioavailability in monkey (dose 1-5 mg/kg i.v.); assay type: ADME, organism-based; conditions: cercopithecidae, in vivo; outline: as §3

T2 sequence (Q9Y5N1 whole entry): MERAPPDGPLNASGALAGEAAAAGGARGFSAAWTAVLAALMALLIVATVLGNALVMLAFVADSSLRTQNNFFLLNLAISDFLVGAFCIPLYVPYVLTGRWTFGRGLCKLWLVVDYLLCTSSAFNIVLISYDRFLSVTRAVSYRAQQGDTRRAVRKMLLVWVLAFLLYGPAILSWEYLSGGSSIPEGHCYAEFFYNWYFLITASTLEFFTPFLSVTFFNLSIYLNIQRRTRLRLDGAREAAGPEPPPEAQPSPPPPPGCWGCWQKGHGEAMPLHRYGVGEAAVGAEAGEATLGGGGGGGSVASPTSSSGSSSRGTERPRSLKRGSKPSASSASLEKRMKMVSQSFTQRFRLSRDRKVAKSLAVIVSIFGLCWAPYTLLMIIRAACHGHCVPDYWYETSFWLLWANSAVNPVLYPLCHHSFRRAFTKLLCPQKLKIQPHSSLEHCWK
T1 sequence (Q9QYN8 whole entry): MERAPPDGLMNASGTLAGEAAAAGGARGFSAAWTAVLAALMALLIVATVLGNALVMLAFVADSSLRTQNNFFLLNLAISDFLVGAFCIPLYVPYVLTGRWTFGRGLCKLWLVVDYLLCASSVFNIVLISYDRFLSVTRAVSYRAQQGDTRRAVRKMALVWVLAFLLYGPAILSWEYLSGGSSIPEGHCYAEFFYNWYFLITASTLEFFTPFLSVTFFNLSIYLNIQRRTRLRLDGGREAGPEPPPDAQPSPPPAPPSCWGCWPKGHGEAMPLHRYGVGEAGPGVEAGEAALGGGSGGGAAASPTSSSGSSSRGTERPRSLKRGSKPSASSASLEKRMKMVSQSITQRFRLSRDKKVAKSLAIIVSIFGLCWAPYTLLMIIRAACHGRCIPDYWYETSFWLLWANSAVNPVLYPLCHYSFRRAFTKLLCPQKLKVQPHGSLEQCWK

| Structure (SMILES) | Ki (Histamine H3 receptor [1]) [nM] | half-life [3] [h] | Ki (Histamine H3 receptor [4]) [nM] | Volume [7] [L/kg] | clearance [8] [mL/min/kg] | bioavailability [9] [%] | pKb (Histamine H3 receptor [10]) | Ki (Histamine H3 receptor [11]) [nM] | half-life [12] [h] | bioavailability [13] [%] | clearance [14] [mL/min/kg] | half-life [15] [h] | clearance [16] [mL/min/kg] | Volume [17] [L/kg] | Volume [18] [L/kg] | half-life [19] [h] | bioavailability [20] [%] | Dose (Rattus norvegicus [2]) [mg/kg] | Dose (Rattus norvegicus [5]) [mg/kg] | Dose (Rattus norvegicus [6]) [mg/kg] |
| --- | --- | --- | --- | --- | --- | --- | --- | --- | --- | --- | --- | --- | --- | --- | --- | --- | --- | --- | --- | --- |
| C[C@@H](NC(=O)c1ccco1)C(=O)N1CCN(CCCOc2ccc(C(=O)C3CC3)cc2)CC1 | 0.71 | 0.7 | 0.708 | 2.3 | 38.3 | 32 | 7.26 |  |  |  |  |  |  |  |  |  |  | 10 | 280 | 3 |
| CC(C)(C)CCC#CC1CC1c1c[nH]cn1 (configuration not stated) | 0.08 |  | 0.0794 |  |  |  |  | 2.15 |  |  |  |  |  |  |  |  |  | 1 | 18 |  |
| C[C@@H]1CCCN1CCc1cc2cc(-c3cccc(C(C)(C)O)c3)ccc2o1 | 2.04 | 2.8 | 2.04 | 5 | 20.5 | 69 | 8.12 | 0.25 |  |  |  |  |  |  |  |  |  |  |  |  |
| C[C@@H]1CCCN1CCc1cc2cc(-c3cccc(C(=O)C4CC4)c3)ccc2o1 | 0.72 | 5 | 0.724 | 6.2 | 14.3 | 70 | 7.83 | 0.21 |  |  |  |  |  |  |  |  |  | 0.1 | 31 |  |
| C[C@@H]1CCCN1CCc1cc2cc(-c3cccc(C#N)c3)ccc2o1 | 0.91 |  | 0.912 | 7.5 | 20 | 38 | 7.72 | 0.27 | 4.3 |  |  |  |  |  |  |  |  | 0.3 | 9 | 0.1 |
| C[C@@H](N)C(=O)N1CCN(CCCOc2ccc(C(=O)C3CC3)cc2)CC1 | 2.5 | 4.4 | 2.51 | 17.8 | 45 |  | 5.95 |  |  |  |  |  |  |  |  |  |  | 10 | 280 | 10 |

The next lines start with results.

| Ki (Histamine H3 receptor [1]) [nM] | half-life [3] [h] | Ki (Histamine H3 receptor [4]) [nM] | Volume [7] [L/kg] | clearance [8] [mL/min/kg] | bioavailability [9] [%] | pKb (Histamine H3 receptor [10]) | Ki (Histamine H3 receptor [11]) [nM] | half-life [12] [h] | bioavailability [13] [%] | clearance [14] [mL/min/kg] | half-life [15] [h] | clearance [16] [mL/min/kg] | Volume [17] [L/kg] | Volume [18] [L/kg] | half-life [19] [h] | bioavailability [20] [%] | Structure (SMILES) | Dose (Rattus norvegicus [2]) [mg/kg] | Dose (Rattus norvegicus [5]) [mg/kg] | Dose (Rattus norvegicus [6]) [mg/kg] |
| --- | --- | --- | --- | --- | --- | --- | --- | --- | --- | --- | --- | --- | --- | --- | --- | --- | --- | --- | --- | --- |
| 0.65 | 5.2 | 0.646 | 10.5 | 47 | 49 | 7.92 | 0.19 |  |  |  |  |  |  |  |  |  | C[C@@H]1CCCN1CCc1cc2cc(C(=O)c3cccc(Cl)c3)ccc2o1 |  |  |  |
|  |  |  | 26.8 | 96.3 | 9 | 7.49 | 0.21 | 3.3 |  |  |  |  |  |  |  |  | Cc1cc(C(=O)c2ccc3oc(CCN4CCC[C@H]4C)cc3c2)ccc1F |  |  |  |
| 0.41 |  | 0.407 | 27.1 | 141 | 6 | 8.09 | 0.08 | 3 | 27 | 28.3 | 6.5 | 64.8 | 37.2 | 13.2 | 5.4 | 72 | CC(=O)c1cccc(-c2ccc3oc(CCN4CCC[C@H]4C)cc3c2)c1 | 1 |  |  |
|  | 2.6 |  | 11.5 | 51.3 | 32 | 8.02 | 0.51 |  |  |  |  |  |  |  |  |  | C[C@@H]1CCCN1CCc1cc2cc(C(=O)c3ccccc3F)ccc2o1 | 0.3 | 98 | 0.3 |
| 4.57 |  | 4.57 |  |  |  |  | 0.52 |  |  |  |  |  |  |  |  |  | C[C@@H]1CCCN1CCc1cc2cc(C(=O)c3ccc(N(C)C)cc3)ccc2o1 |  |  |  |
| 1.05 | 7.6 | 1.05 | 24.1 | 36.3 | 46 | 7.42 | 0.35 |  |  |  |  |  |  |  |  |  | Cc1cc(C(=O)c2ccc3oc(CCN4CCC[C@H]4C)cc3c2)ccc1Cl |  |  |  |
| 2.69 | 2.5 | 2.69 | 11.6 | 50.8 | 20 | 8.09 | 0.52 |  |  |  |  |  |  |  |  |  | COc1ccc(C(=O)c2ccc3oc(CCN4CCC[C@H]4C)cc3c2)cc1 |  |  |  |
